According to article PMC10471475 (Parasites, Hosts and Diseases, 2023):
Values joined by “and” are separate entries in the source; they are usually repeats but may differ in a detail not shown here. Equal values may be shown once. Marks after values point to notes of the source that are not given here.

Key:
[1] = Pharmacokinetic analysis of N-89 in mice after single po or iv administration; type: in vivo, ICR mice; conditions: for plasma concentration: detection limit 5 ng/ml
Outline: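 Male ICR mice got a single dose of test compound: 75 mg/kg po in olive oil or 30 mg/kg iv in 10% ethanol/10% Cremophor EL/80% saline. Blood sampled 0.25–10 h, one sample per mouse, 5 mice per time. Plasma obtained by centrifugation 10 min, 945 g, 4°C, acetonitrile-extracted, then LC/MS/MS (detection limit 5 ng/ml). Cmax observed; AUC and MRT from the mean time course (n=5).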

P. berghei (NK65 strain) [2] = assay: Peters' 4-day suppressive test by different administration routes; type: in vivo, Plasmodium berghei
Outline: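 Peters' 4-day test: male ICR mice, iv inoculation of 1×10^5 P. berghei NK65-infected erythrocytes. First dose 2 h post-inoculation, then dosing on days 0–3. Routes and doses: po 0–80 mg/day in olive oil; iv 0–80 mg/day in ethanol/Cremophor EL/saline 10:10:80; sq 0–8 mg/day in the iv vehicle. Vehicle controls; 5 mice/group. Day-4 thin-film parasitemia, expressed as percent reduction; ED50/ED90 by sigmoidal dose-response fit.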

P. berghei (NK65 strain) [3] = assay: Antimalarial activity following repeated oral dosing; type: in vivo, Plasmodium berghei; conditions: for Parasitemia day 1: before treatment (treatment days 2-4); for Parasitemia day 2: start of treatment
P. falciparum = conditions: cited from earlier work
[4] = system: mouse mammary tumor FM3A cells; conditions: in vitro; cited from earlier work
[5] = system: malaria parasites in mice; conditions: ointment, transdermal, cited from earlier work
P. berghei = conditions: cited from earlier work
[6] = ICR, mouse, plasma, iv, 30 mg/kg
[7] = ICR, mouse, plasma, po, 75 mg/kg
[8] = po, olive oil, 4 days, parasitemia on day 4
[9] = 50 mg/kg po thrice daily days 2-4
[10] = 50 mg/kg po thrice daily for 3 days
[11] = 75 mg/kg po 3 times daily days 2-4

Q: For `C1CCCCCC2(CCCCC1)OOCCCOO2` [N-89, 1,2,6,7-tetraoxaspiro[7.11]nonadecane], which AUC(0-inf) [1, 6] is on record?
A: The AUC(0-inf) was 13600 ng·h/mL.

Q: And the AUC(0-t) [1, 6]?
A: The AUC(0-t) was 13600 ng·h/mL.

Q: And the MRT [1, 6]?
A: Its MRT is 14.4 min.

Q: And the Vd [1, 6]?
A: The Vd was 0.53 L/kg.

Q: What about the clearance [1, 6] of the same compound?
A: Its clearance is 36.8 mL/min/kg.

Q: What about the concentration at 0.25 h [1, 6] of the same compound?
A: Its concentration at 0.25 h is 18.3 µg/mL.

Q: And the half-life [1, 6]?
A: Its half-life is 90 min.

Q: And the bioavailability ([1]; ICR, mouse, plasma, oral, 75 mg/kg)?
A: Its bioavailability is 7.01%.

Q: And the AUC(0-inf) [1, 7]?
A: The AUC(0-inf) was 2380 ng·h/mL.

Q: What about the AUC(0-t) [1, 7] of the same compound?
A: The AUC(0-t) was 2370 ng·h/mL.

Q: What about the Cmax [1, 7] of the same compound?
A: Its Cmax is 1.59 µg/mL.

Q: And the MRT [1, 7]?
A: Its MRT is 107 min.

Q: And the Tmax [1, 7]?
A: The Tmax was 45 min.

Q: And the concentration at 8 h [1, 7]?
A: The concentration at 8 h was 0.0081 µg/mL.

Q: And the half-life [1, 7]?
A: Its half-life is 58.2 min.

Q: What about the plasma concentration ([1]; mice, 30 mg/kg iv, at 5 h) of the same compound?
A: The plasma concentration was “could not be detected”.

Q: What about the plasma concentration ([1]; mice, 75 mg/kg po, at 10 h) of the same compound?
A: Its plasma concentration is “could not be detected”.

Q: And the Cmax ([1]; mice, single dose 75 mg/kg po (Table 1))?
A: Its Cmax is 1590 µg/mL.

Q: And the ED50 (P. berghei (NK65 strain) [2]; Plasmodium berghei, 96 h, sq, ethanol:Cremophor EL:saline 1:1:8, 4 days)?
A: Its ED50 is 2.5 ± 1.1 mg/kg.

Q: And the ED50 (P. berghei (NK65 strain) [2]; Plasmodium berghei, iv, 96 h, iv, ethanol:Cremophor EL:saline 1:1:8, 4 days)?
A: The ED50 was 14.5 ± 1.9 mg/kg.

Q: And the ED90 (P. berghei (NK65 strain) [2]; iv, ethanol:Cremophor EL:saline 1:1:8, 4 days)?
A: Its ED90 is 21.0 ± 0.8 mg/kg.

Q: What about the ED50 (P. berghei (NK65 strain) [2]; [8]) of the same compound?
A: The ED50 was 20.5 ± 2.0 mg/kg.

Q: And the ED90 (P. berghei (NK65 strain) [2]; [8])?
A: Its ED90 is 43.5 ± 1.5 mg/kg.

Q: And the ED90 (P. berghei (NK65 strain) [2]; sq, ethanol:Cremophor EL:saline 1:1:8, 4 days)?
A: Its ED90 is 3.8 ± 1.0 mg/kg.

Q: What about the “Parasitemia day 1” value (P. berghei (NK65 strain) [3]; 50 mg/kg po group) of the same compound?
A: Its value is 0.10±0.04%.

Q: What about the “Parasitemia day 3” value (P. berghei (NK65 strain) [3]; [9]) of the same compound?
A: The value was 0.11±0.06%.

Q: And the “Parasitemia day 4” value (P. berghei (NK65 strain) [3]; [9])?
A: Its value is 0.01±0.01%.

Q: What about the “Parasitemia day 5” value (P. berghei (NK65 strain) [3]; [9]) of the same compound?
A: Its value is 0.002±0.004^c %.

Q: And the “Parasitemia day 6” value (P. berghei (NK65 strain) [3]; [9])?
A: The value was 0.00^b %.

Q: And the “parasitemia of the one mouse not yet cured on day 5” value (P. berghei (NK65 strain) [3]; [9])?
A: Its value is 0.01%.

Q: What about the “Parasitemia day 2” value (P. berghei (NK65 strain) [3]; [9]) of the same compound?
A: Its value is 0.51±0.14%.

Q: What about the cure effect (P. berghei (NK65 strain) [3]; [10]) of the same compound?
A: Its cure effect is “complete cure effect”.

Q: What about the “day on which parasites were eliminated / all mice cured, no recurrence to day 30” value (P. berghei (NK65 strain) [3]; [10]) of the same compound?
A: The value was 6 days.

Q: And the “Parasitemia day 3” value (P. berghei (NK65 strain) [3]; [11])?
A: The value was 0.26±0.05%.

Q: And the “Parasitemia day 4” value (P. berghei (NK65 strain) [3]; [11])?
A: Its value is 0.01±0.01^a %.

Q: What about the “Parasitemia day 5” value (P. berghei (NK65 strain) [3]; [11]) of the same compound?
A: The value was 0.00^b %.

Q: What about the “Parasitemia day 6” value (P. berghei (NK65 strain) [3]; [11]) of the same compound?
A: Its value is 0.00%.

Q: And the “parasitemia of the 4 mice not yet cured on day 4” value (P. berghei (NK65 strain) [3]; [11])?
A: The value was “below 0.015%”.

Q: What about the “Parasitemia day 2” value (P. berghei (NK65 strain) [3]; [11]) of the same compound?
A: The value was 0.70±0.19%.

Q: And the “day on which parasites were eliminated / all mice cured, no recurrence to day 30” value (P. berghei (NK65 strain) [3]; 75 mg/kg po 3 times daily for 3 days)?
A: The value was 5 days and 4 to 5 days.

Q: And the “Parasitemia day 1” value (P. berghei (NK65 strain) [3]; 75 mg/kg po group)?
A: Its value is 0.09±0.07%.

Q: What about the “EC50 value of P. falciparum in vitro” value (P. falciparum) of the same compound?
A: The value was 6.8 ng/mL.

Q: And the “toxicity against P. falciparum relative to FM3A cells (selective toxicity)” value [4]?
A: Its value is 350 fold.

Q: And the “day from which parasites disappeared post-treatment” value ([5]; 60 mg/kg twice daily for 4 days at 0.2% parasitemia)?
A: The value was 7 days.

Q: What about the “recurrence and dermal irritation” value ([5]; 60 mg/kg twice daily for 4 days) of the same compound?
A: The value was “without parasite recurrence or dermal irritation”.

Q: Which “effect of topical formulation on infected mice” value (P. berghei; improved formulation, same experimental conditions, dose 60 mg/kg) does the source give for `CO[C@H]1O[C@@H]2O[C@@]3(C)CC[C@H]4[C@H](C)CC[C@@H]([C@H]1C)[C@@]24OO3` [artemether] here?
A: The value was “efficient”.

Q: Which “effect of topical gel on infected mice” value (P. berghei; gel applied topically twice/day x 3 days post-infection, dose 270 mg/kg) does the source give for `C[C@H]1[C@@H](OCc2ccc(C(=O)O)cc2)O[C@@H]2O[C@@]3(C)CC[C@H]4[C@H](C)CC[C@@H]1[C@@]24OO3` [artelinic acid] here?
A: The value was “prevented the death”.
